Screening results from PubChem BioAssay.
UCH37 DUB inh = blocks the human deubiquitinase UCH37; Q9Y5K5; purified proteasome/UCH37, Ub-AMC cleavage fluorescence; inhibition, % (no concentration beside the values); 0.33% of 330,000 active;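 active = mean inhibition over replicate wells above about 20%, limit read from the data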
Target sequence (Q9Y5K5 whole entry, looked up): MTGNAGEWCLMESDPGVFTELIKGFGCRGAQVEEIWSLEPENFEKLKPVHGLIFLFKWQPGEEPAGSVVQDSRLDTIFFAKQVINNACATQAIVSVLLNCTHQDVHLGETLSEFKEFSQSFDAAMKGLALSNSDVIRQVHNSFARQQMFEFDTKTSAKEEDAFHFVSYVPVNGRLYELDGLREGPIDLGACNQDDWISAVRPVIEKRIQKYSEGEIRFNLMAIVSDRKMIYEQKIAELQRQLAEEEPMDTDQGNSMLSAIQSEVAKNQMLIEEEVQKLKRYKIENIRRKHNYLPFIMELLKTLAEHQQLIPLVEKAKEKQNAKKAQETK
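Reagent: Ub-AMC substrate; assay system: Proteasome-associated human UCH37 deubiquitinase; controls: no-proteasome and no-compound wells; read-out: % inhibition of Ub-AMC cleavage fluorescence; timing: 30 min preincubation with enzyme, 25 min cleavage at room temperature; signal: AMC fluorescence from Ub-AMC cleavage, excitation 355 nm, emission 460 nm; buffer or medium: Tris-HCl pH 7.4 plus ovalbumin, ATP-MgCl2, DTT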
MEKK2 WT-MEK5 = raises or lowers MEK5 binding to wildtype human MEKK2 PB1 domain. 1.1% of 290,000 active. binding response (% of control), % at 10 µM. bead flow cytometry, Alexa488-MEK5 binding to MEKK2 WT; actives lie on both sides; in the data active = binding response below about 67% or above about 130%
Apaf1 inhib = inhibitors of human Apaf-1 apoptosome | reconstituted apoptosome caspase-3 activity, DEVD-Rh110 fluorescence | O14727 | AID 489030 | 0.71% of 330,000 active | inhibition, % at 20 µM; active = inhibition of at least 40% at 20 µM
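Material: cell-free apoptosome with Apaf-1, procaspase-3 and caspase-9; Buffer or medium: Hepes pH 7.5 with detergent and BSA; Reagent: cytochrome c trigger plus (Z-DEVD)2-Rh110 caspase-3 substrate; Times: compound with Apaf-1, dATP, procaspase-3 30 min, then 50 min reaction, room temperature; Technique: Rh110 fluorescence intensity.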
UBC13 inh = blocks human UBC13 polyubiquitin chain formation; inhibition, % at 20 µM; 0.47% of 330,000 active; TR-FRET; P61088; AID 485273; in the data active = inhibition above about 45%, passing the limit was not always enough
Target sequence (P61088 whole entry, looked up): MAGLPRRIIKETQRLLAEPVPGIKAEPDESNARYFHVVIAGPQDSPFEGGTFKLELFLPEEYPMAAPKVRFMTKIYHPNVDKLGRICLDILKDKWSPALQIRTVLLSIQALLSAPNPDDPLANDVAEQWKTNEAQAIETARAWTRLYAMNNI
MEKK3 PB1 HTS = modulators (inhibitors or enhancers) of MEK5 binding to human MEKK3 PB1 domain; 1.4% of 290,000 active; bead-based flow cytometry, Alexa488-MEK5 binding to MEKK3; actives lie on both sides; 0 = blocked by unlabeled MEK5, 100 = vehicle; Q99759; binding response (% of control), % at 10 µM;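 active = binding response more than 3 SD above or below the average of its plate-row segment, actives on both sides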;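 note: Alexa488 bead fluorescence after subtracting the streptavidin-only scavenger bead signal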
MEKK2mut PB1 HTS = signal of MEK5 binding to mutant human MEKK2 PB1 domain | bead flow cytometry, Alexa488-MEK5 binding to MEKK2 mutant | percent response, % at 10 µM | 0.35% of 290,000 active | AID 1530; in the data active = percent response above about 24%, passing the limit was not always enough
MEKK2wt confirm = raises or lowers MEK5 binding to wildtype human MEKK2, retest; shares compounds with MEKK3 PB1 HTS; bead flow cytometry, Alexa488-MEK5 binding to MEKK2 WT; actives lie on both sides; binding response (% of control), % at 10 µM; 2.4% of 5,900 active; in the data active = binding response below about 16% or above about 210%; inactive = in between
MEKK2mut-MEK5 = signal of MEK5 binding to mutant human MEKK2, retest | shares compounds with MEKK3 PB1 HTS | 2% of 5,900 active | percent response, % at 10 µM | bead flow cytometry, Alexa488-MEK5 binding to MEKK2 mutant; in the data active = percent response mostly above about 71%, no sharp cut-off; inactive = mostly below about 38%;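 note: higher means compound restores mutant binding toward wildtype level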
MEKK3 confirm = confirmation of inhibitors of MEK5 binding to human MEKK3; shares compounds with MEKK3 PB1 HTS; bead flow cytometry, Alexa488-MEK5 binding to MEKK3; hits give low values; binding response (% of control), % at 10 µM; 1.8% of 5,900 active; AID 1894;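 active = binding response below 72% of control, or above a set upper limit, though filed actives all read lower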;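 note: lower values mean stronger disruption of MEK5 binding to MEKK3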
A number is an active result; . = inactive; / = no result shown; + = active, no number; [ ] = dose if it differs, or a comment. In the library only some 3% were active in any assay of this set; here they are far more common.

SMILES	UCH37 DUB inh	MEKK2 WT-MEK5	Apaf1 inhib	UBC13 inh	MEKK3 PB1 HTS	MEKK2mut PB1 HTS	MEKK2wt confirm	MEKK2mut-MEK5	MEKK3 confirm
COc1ccc(Cc2noc(-c3ccccc3)n2)cc1OC	.	.	.	.	.	.	/	/	/
COc1cccc(C=NNC(=O)C2C(=O)NCC2c2ccccc2)c1O (centres undefined)	.	/	/	/	/	/	/	/	/
O=C(Nc1cccc(F)c1)C1CCN(C(=O)c2ccc(Cl)cc2)CC1	.	.	.	.	145	.	.	.	.
CCOc1ccccc1N(CC(=O)NC1CCCC1)C(=O)CCCC(=O)Nc1ccccn1	.	2.0[inhibitor]	.	.	2.0[inhibitor]	.	.	.	.
O=C(NCCc1nc2ccccc2[nH]1)/C(=C/c1ccc2c(c1)OCO2)NC(=O)c1ccccc1	.	.	.	.	.	.	/	/	/
Cc1ccc(-c2c[n+](CC(=O)Nc3nc(-c4ccc(F)cc4)cs3)c3n2CCC3)cc1	.	226	.	.	.	76	.	76	.
CCN(CC(=O)NCc1ccc(Cl)cc1)C(=O)c1ccc2cc(OC)ccc2c1	.	.	.	.	.	.	/	/	/
O=C(CSc1nnc(NC(=O)c2ccccc2Cl)s1)NC1CC1	.	.	.	.	.	.	/	/	/
Cc1ccc(OCCC(=O)Nc2ccc(S(=O)(=O)Nc3cc(C)nc(C)n3)cc2)cc1	.	/	.	.	/	/	/	/	/
NC(=O)c1nsc(C(=O)N(c2ccccc2)C(C(=O)NCC2CCCO2)c2cccs2)c1N (centres undefined)	/	.	.	.	.	.	/	/	/
N#CC1=C(N)OC(c2ccccc2)=C(C#N)C1c1ccc2c(c1)OCO2 (centres undefined)	.	.	.	.	133	.	.	.	.
N#Cc1c(Cn2cncn2)nc(=O)n(-c2ccccc2)c1N	.	.	.	.	.	.	/	/	/
C/C(=N/NC(=O)c1ccoc1C)c1ccc(N2CCOCC2)cc1	/	.	.	.	131	.	.	.	.
Cc1nn(CC(=O)OCCOc2ccc(Br)cc2)c(C)c1[N+](=O)[O-]	.	.	.	.	50[inhibitor]	.	.	.	.
CCc1nnc(SCC(=O)Nc2ccc3c(c2)OCO3)o1	.	.	.	.	.	.	/	/	/
COCCNC(=O)c1c(N)n(N=Cc2cccs2)c2nc3ccccc3nc12	.	/	/	/	/	/	/	/	/
CCN(CC)Cc1c(C(=O)N/N=C/c2ccco2)nnn1-c1nonc1N	/	.	.	.	.	.	/	/	/
CCC(=O)N1CCC(c2ccc(OC)cc2)=N1	.	.	.	.	.	.	/	/	/
O=C(CNC(=O)c1cccc(Br)c1)N/N=C/c1cc(Br)cc(Br)c1O	/	.	.	.	151	.	.	.	.
COc1ccc(C(=O)C2CCCN(C(=O)c3cc(C)nc(C)n3)C2)cc1OC (centres undefined)	.	.	.	.	129	.	.	.	.
CS(=O)(=O)c1ccc(CNC(=O)[C@]2(C(F)(F)F)C[C@H](CCc3ccccc3)CCCO2)cc1	.	.	.	.	81.0[inhibitor]	.	.	.	.
CN1CCc2c(sc3c2c(=O)n(-c2ccc(Cl)cc2)c2nncn32)C1	.	.	.	.	122	.	.	.	.
Cn1ncc2c(NNC(=O)Cc3ccccc3)ncnc21	.	.	.	.	.	.	/	/	/
O=C(Nc1ccc(Cl)cc1)NC1CCCCC1Cc1ccco1 (centres undefined)	.	46.0[inhibitor]	.	.	69.0[inhibitor]	.	.	.	.
O=C(CSc1ncn[nH]1)c1cc2ccccc2o1	.	+	.	.	173.0	+	.	.	.
SMILES	UCH37 DUB inh	MEKK2 WT-MEK5	Apaf1 inhib	UBC13 inh	MEKK3 PB1 HTS	MEKK2mut PB1 HTS	MEKK2wt confirm	MEKK2mut-MEK5	MEKK3 confirm
COc1ccc(-n2cnc3c(sc4nc(N5CCOCC5)c5c(c43)CCCC5)c2=O)cc1	.	.	.	.	.	.	/	/	/
CN(/N=C/C=C/c1ccccc1)C1=NS(=O)(=O)c2ccccc21	/	.	/	/	134	.	.	.	.
Cc1ccc(S(=O)(=O)CCC(=O)Nc2cccc(C)c2)cc1	.	.	.	.	.	.	/	/	/
N/C(Cc1ccc([N+](=O)[O-])cc1)=N\OC(=O)Cc1ccccc1	/	.	.	.	53[inhibitor]	.	.	.	.
CC(C)N(c1ccccc1)c1ccc(NC(=O)COC(=O)CCN2C(=O)c3cccc([N+](=O)[O-])c3C2=O)cc1	.	.	.	.	48[inhibitor]	.	.	.	.
COCCCNC1=C(Cl)C(=O)c2ccccc2C1=O	.	.	.	.	.	.	/	/	/
C=CCc1cccc(CNc2cnc3ccccc3c2)c1O	.	.	.	.	.	.	/	/	/
CC(=NNC(=O)c1cccc([N+](=O)[O-])c1)c1cccnc1	.	/	/	/	/	/	/	/	/
CCC(C)(C)NC(=O)CN(C(=O)CCC(=O)Nc1nccs1)c1cccc(C)c1	.	.	.	.	.	26	.	.	.
COc1cccc(/C=N/n2c(CO)nc3ccccc32)c1OC	/	.	.	.	71[inhibitor]	.	.	.	.
CCC[C@H](CN[C@@H](CNC)[C@H](C)O)NCCc1ccc(OC)cc1	.	.	.	.	.	.	/	/	/
CC(CC(=O)Nc1ccc(-c2ccno2)cc1)n1cccn1 (centres undefined)	.	.	.	.	.	.	/	/	/
Nc1ccc2nc(Cc3ccccc3)[nH]c2c1	/	47[inhibitor]	.	.	41[inhibitor]	.	.	.	.
C=CCn1c(=O)c2c3c(sc2n2c(Nc4ccccc4)nnc12)CCCC3	.	13.0[inhibitor]	.	.	10.0[inhibitor]	.	.	.	.
COc1ccc(C=NNC(=O)c2nc(-c3ccccc3)cc(-c3ccccc3)n2)cc1O	.	/	/	/	/	/	/	/	/
COC(=O)c1ccc(CN(c2ccccn2)S(=O)(=O)c2ccccc2)cc1	.	.	/	/	132.0	.	.	.	.
CCN(CC(=O)Nc1ccccc1C(F)(F)F)C(=O)c1ccc2c(c1)NC(=O)CS2	.	/	.	.	/	/	/	/	/
C=CCNC(=O)c1ccc(-n2cccc2)cc1	.	.	.	.	138	.	.	.	.
COc1ccc(-c2csc3ncnc(N4CCN(S(=O)(=O)c5ccc(C)cc5)CC4)c23)cc1	.	/	.	.	/	/	/	/	/
